Results as given in ChEMBL document CHEMBL4406854, “Synthesis and in-vitro anti-HIV-1 evaluation of novel pyrazolo[4,3-c]pyridin-4-one derivatives” (Eur J Med Chem, 2019).
Calls of active or inactive are those of the source. No cut-off for these calls is given here.

What was measured:
[1] = Therapeutic index, ratio of CC50 for human TZM-bl cells to IC50 for antiviral activity against HIV1 VB59 infected in human TZM-bl cells; assay type: toxicity, cell-based; conditions: read-out: Ratio CC50/IC50
In short: (§1)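 TI = CC50/IC50. CC50 came from 48 h MTT viability of TZM-bl cells. IC50 came from 48 h luciferase read-out in TZM-bl cells infected for 2 h with HIV-1 UG070 or VB59 and then treated with two-fold dilutions at sub-toxic concentrations.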

[2] = Cytotoxicity against human TZM-bl cells assessed as reduction in cell viability incubated for 48 hrs by MTT assay; assay type: cell-based
In short: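 TZM-bl cells (10^4/well) were seeded overnight at 37 °C in humidified 5% CO2. Serial two-fold dilutions were added, with AZT as control, for 48 h. Viability was read by MTT, and CC50 (concentration leaving 50% of cells viable) was obtained by non-linear regression.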

[3] = system: Human immunodeficiency virus 1; test: Antiviral activity against HIV1 VB59 infected in human TZM-bl cells incubated for 48 hrs by bright Glo-luciferase reporter gene assay; assay type: functional, organism-based; conditions: Human immunodeficiency virus 1, VB59, TZM-bl
In short: (§2)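 TZM-bl cells (10^4/well, seeded the day before) were infected with pre-titrated HIV-1 VB59 or UG070 stocks for 2 h. Serial two-fold dilutions at sub-toxic concentrations were then added, with AZT as control, for 48 h. Britelite plus luciferase substrate was added and RLU measured. IC50 was derived from percent inhibition against infected untreated and uninfected controls.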

[4] = Therapeutic index, ratio of CC50 for human TZM-bl cells to IC50 for antiviral activity against HIV1 N119 infected in human TZM-bl cells; assay type: toxicity, cell-based; conditions: read-out: Ratio CC50/IC50
In short: (§3)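 TI = CC50/IC50. CC50 came from TZM-bl cells (10^4/well) exposed to serial two-fold dilutions for 48 h at 37 °C, 5% CO2, with MTT viability and non-linear regression fitting. IC50 came from TZM-bl cells infected 2 h, treated with sub-toxic two-fold dilutions for 48 h, with luciferase RLU read-out.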

[5] = system: Human immunodeficiency virus 1; test: Antiviral activity against HIV1 92/BR/018 infected in human TZM-bl cells incubated for 48 hrs by bright Glo-luciferase reporter gene assay; assay type: functional, organism-based; conditions: Human immunodeficiency virus 1, 92/BR/018, TZM-bl
In short: (§4)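 TZM-bl cells (HeLa-derived, expressing CD4/CXCR4/CCR5, with an LTR-driven luciferase reporter) were seeded at 10^4 cells/well overnight. Cells were infected with pre-titrated virus for 2 h, then given serial two-fold dilutions of sub-toxic compound concentrations and incubated 48 h. Luciferase substrate was added and RLU read. IC50 was taken from percent inhibition versus infected untreated controls. NVP and AZT served as controls.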

[6] = Therapeutic index, ratio of CC50 for human TZM-bl cells to IC50 for antiviral activity against HIV1 UG070 infected in human TZM-bl cells; assay type: toxicity, cell-based; conditions: read-out: Ratio CC50/IC50; in short: as §1
[7] = system: Human immunodeficiency virus 1; test: Antiviral activity against HIV1 NL4.3 infected in human TZM-bl cells measured upto 10 hrs by bright Glo-luciferase reporter gene assay; assay type: functional, organism-based
In short: (§5)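 Time-of-addition: TZM-bl cells seeded at 10^4 cells/well and incubated overnight, then infected with HIV-1 NL4.3 (400 TCID50) in complete DMEM containing […] DEAE-dextran. Compounds and reference antiretrovirals were applied at five times their IC50 at 0, 1, 2, 3, 4, 6, 8, 10, 18 and 24 h post infection. Luciferase (RLU) was read 48 h post infection, in triplicate, as mean±SD.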

[8] = system: Human immunodeficiency virus 1; test: Antiviral activity against HIV1 VB51 infected in human PBMC cells incubated for 5 days by bright Glo-luciferase reporter gene assay; assay type: functional, organism-based; conditions: Human immunodeficiency virus 1, VB51, 120 h
In short: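 PBMCs (0.2×10^6 cells/well) were activated with PHA-p (5µg/mL) and IL-2 (5U/mL). Sub-toxic concentrations, chosen from a 5-day MTT CC50 at 37 °C in 5% CO2, were used against R5-tropic HIV-1 VB51.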

[9] = Therapeutic index, ratio of CC50 for human PBMC cells to IC50 for antiviral activity against HIV1 VB51 infected in human PBMC cells
[10] = system: Human immunodeficiency virus 1; test: Antiviral activity against HIV1 NARI-DR infected in human TZM-bl cells incubated for 48 hrs by bright Glo-luciferase reporter gene assay; assay type: functional, organism-based; conditions: Human immunodeficiency virus 1, NARI-DR; in short: as §4
[11] = system: Human immunodeficiency virus 1; test: Antiviral activity against HIV1 N119 infected in human TZM-bl cells incubated for 48 hrs by bright Glo-luciferase reporter gene assay; assay type: functional, organism-based; conditions: Human immunodeficiency virus 1, N119, TZM-bl; in short: as §4
[12] = system: Human immunodeficiency virus 1; test: Antiviral activity against HIV1 NL4.3 infected in human TZM-bl cells measured upto 3 hrs by bright Glo-luciferase reporter gene assay; assay type: functional, organism-based; in short: as §5
[13] = Therapeutic index, ratio of CC50 for human TZM-bl cells to IC50 for antiviral activity against HIV1 92/BR/018 infected in human TZM-bl cells; assay type: toxicity, cell-based; conditions: read-out: Ratio CC50/IC50; in short: as §3
[14] = Therapeutic index, ratio of CC50 for human TZM-bl cells to IC50 for antiviral activity against HIV1 NARI-DR infected in human TZM-bl cells; assay type: toxicity, cell-based; conditions: read-out: Ratio CC50/IC50; in short: as §3
[15] = Cytotoxicity against human PBMC cells assessed as reduction in cell viability incubated for 5 days by MTT assay; assay type: cell-based
In short: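 PBMCs (0.2×10^6 cells/well) were activated with PHA-p (5 µg/mL) and IL-2 (5 U/mL) and exposed to serial two-fold compound dilutions at 37 °C, 5% CO2, for 5 days. Viability was measured by MTT and CC50 calculated.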

[16] = system: Human immunodeficiency virus 1; test: Antiviral activity against HIV1 UG070 infected in human TZM-bl cells incubated for 48 hrs by bright Glo-luciferase reporter gene assay; assay type: functional, organism-based; conditions: Human immunodeficiency virus 1, UG070, TZM-bl; in short: as §2

Row | SMILES | selectivity ratio [1] | CC50 at 48 h [2] [µM] | IC50 [3] [µM] | other results
1 | Cc1cc2c(cnn2-c2ccc(Br)cc2)c(=O)[nH]1 | 0.58 | 79.8 | 138 | –
2 | Cc1cc2c(cnn2-c2ccc(C)c(C)c2)c(=O)[nH]1 | 0.74 | 93.4 | 126 | –
3 | Cc1cc(C)cc(-n2ncc3c(=O)[nH]c(C)cc32)c1 | 185 | 679 | 3.67 | selectivity ratio [4]: 210; IC50 [5]: 7.42 µM; selectivity ratio [6]: 243; Activity [7]: Active; IC50 [8]: 8.65 µM; selectivity ratio [9]: 68; IC50 [10]: 2.53 µM; IC50 [11]: 3.24 µM; Activity [12]: Active; selectivity ratio [13]: 91; selectivity ratio [14]: 268; CC50 at 120 h [15]: 592 µM; IC50 [16]: 2.79 µM
4 | Cc1cc2c(cnn2-c2ccc(C(F)(F)F)cc2)c(=O)[nH]1 | – | 100 | > 171 | –
5 | Cc1cc2c(cnn2-c2ccccc2)c(=O)[nH]1 | 5.86 | 708 | 121 | IC50 [16]: 444 µM
6 | Cc1cc2c(cnn2-c2cc(Cl)cc(Cl)c2)c(=O)[nH]1 | – | 93.5 | > 171 | –
7 | Cc1cc2c(cnn2-c2ccc(F)c(F)c2)c(=O)[nH]1 | – | 133 | > 192 | –
8 | Cc1ccc(-n2ncc3c(=O)[nH]c(C)cc32)cc1 | 6.6 | 383 | 58.1 | selectivity ratio [6]: 1.67; IC50 [16]: 229 µM
9 | Cc1cc2c(cnn2-c2cccc(C(F)(F)F)c2)c(=O)[nH]1 | – | 34.1 | 128 | –
10 | Cc1ccnc2c1NC(=O)c1cccnc1N2C1CC1 [NEVIRAPINE] | – | – | – | selectivity ratio [4]: 4.3; IC50 [5]: 0.3 µM; IC50 [8]: 0.19 µM; selectivity ratio [9]: 5280; IC50 [10]: 232 µM; IC50 [11]: 140 µM; selectivity ratio [13]: 1990; selectivity ratio [14]: 2.6; CC50 at 120 h [15]: 1000 µM
11 | Cc1cc2c(cnn2-c2ccc(C(C)(C)C)cc2)c(=O)[nH]1 | – | 45.9 | > 178 | –
12 | Cc1cc2c(cnn2-c2cc(F)cc(F)c2)c(=O)[nH]1 | – | 130 | > 192 | –
13 | Cc1cc2c(cnn2-c2ccc(Cl)c(Cl)c2)c(=O)[nH]1 | – | 93.5 | > 171 | –
14 | COc1cccc(-n2ncc3c(=O)[nH]c(C)cc32)c1 | 2.24 | 553 | 247 | IC50 [16]: > 196 µM
15 | Cc1cn([C@H]2C[C@H](N=[N+]=[N-])[C@@H](CO)O2)c(=O)[nH]c1=O [ZIDOVUDINE] | – | 872 | – | CC50 at 120 h [15]: 1070 µM
16 | Cc1cc2c(cnn2-c2ccc(Cl)cc2)c(=O)[nH]1 | – | 260 | > 193 | –
17 | Cc1cc2c(cnn2-c2cccc(F)c2)c(=O)[nH]1 | – | 159 | > 206 | –
18 | Cc1cc2c(cnn2-c2cccc(Br)c2)c(=O)[nH]1 | 0.52 | 72.6 | 139 | –
